Measured values collected from several papers.
Protocols differ between the studies behind these lines.
RET: Proto-oncogene tyrosine-protein kinase receptor Ret (RET, Homo sapiens, UniProt P07949)
RET V804L: Proto-oncogene tyrosine-protein kinase receptor Ret (RET, Homo sapiens, UniProt P07949, V804L)
RET V804M: Proto-oncogene tyrosine-protein kinase receptor Ret (RET, Homo sapiens, UniProt P07949, V804M)

| Structure (SMILES) | target | test | conditions | quantity | result |
| --- | --- | --- | --- | --- | --- |
| Cc1ccc2c(=O)c(C(=O)Nc3ccc(C)c(C)c3)cn(CC(=O)NC3CCCC3)c2n1 | RET | enzyme activity, inhibitor, radiometric | 0.1 µM | remaining activity | 114% |
| C[C@H](c1ccnc(Nc2nc3ccc(-c4cc(N(C)C)ncn4)cc3[nH]2)c1)N1CCN(C(=O)CC(F)(F)F)CC1 | RET V804L | cell-free assay, competition with immobilised ligand | 0.1 µM | remaining binding | 83% |
| CCCOc1ccc(OC)c(F)c1C(=O)c1ccc(C(=O)N[C@@H]2CNC[C@H]2NC(=O)c2ccc3[nH]ncc3c2)cc1 | RET | enzyme activity, inhibitor | 10 µM | remaining activity | 1% |
| CNC(=O)Nc1ccc2c(c1)[C@@]1(CC2)OC(=O)N(CC(=O)N(Cc2ccc(F)cc2)[C@@H](C)C(F)(F)F)C1=O | RET V804L | cell-free assay, competition with immobilised ligand | 1 µM | remaining binding | 94% |
| CO[C@]1(C(=O)N[C@@H](C)c2ccc(-n3cc(F)cn3)nc2)CC[C@H](c2nc(C)cc(Nc3cc(C)[nH]n3)n2)CC1 | Proto-oncogene tyrosine-protein kinase receptor Ret (RET, Homo sapiens, UniProt P07949, L760A) | thermal stability, DSF | 10 µM | ΔTm | 11.9 °C |
| CC(C)(O)c1cncc(-c2nc3ccc(F)cc3n2C2CC2)c1 | RET V804M | cell-free assay, competition with immobilised ligand | 1 µM | remaining binding | 100% |
| COc1cc(NC(=O)Nc2cc(C)c3nc(NC(=O)c4ccccc4)sc3c2)cc(OC)c1 | RET | enzyme activity, inhibitor, radiometric | 0.1 µM | remaining activity | 123% |
| COc1ccc(CN2C3CC2CN(c2ccc(-c4cc(OCC(C)(C)O)cn5ncc(C#N)c45)cn2)C3)cn1 | RET V804M | thermal stability, DSF | 10 µM | ΔTm | 6.4 °C |
| COc1ccc(-c2cn3cc(C(=O)N4CC(O)C4)nc3c(=O)n2C)c(F)c1 | RET | enzyme activity, inhibitor, radiometric | 0.1 µM | remaining activity | 117% |
| Nc1ncnc2occ(-c3ccc(NC(=O)Nc4cc(C(F)(F)F)ccc4F)cc3)c12 | RET | cell-free assay | 20 µM | remaining signal | 0% |
